By IC50 is commonly meant the concentration that gives 50% inhibition.

Consider six compounds from ChEMBL document CHEMBL1123901, “Inhibition of delayed hypersensitivity reactions by cinnamyl 1-thioglycosides” (J Med Chem, 1987).

Common to all, as to assay type: functional
Assay [1] is filed under the species Cavia porcellus. The assay can be described thus: Effect on guinea pig T cell proliferation was tested by measuring the incorporation of [3H]-thymidine uptake at the concentration of 0 uM. The gist of the method: (§1)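 Strain 2 female guinea pigs were immunized with 100 μg OVA in CFA split over the footpads. At day 14 they received mineral oil ip, and the exudate was collected 4 days later. T cells were enriched on nylon wool. 2×10^5 cells per well were cultured with 10% irradiated (2100 rads) exudate cells, OVA (10 μg/mL) and compound, for 72 h at 37 °C in 5% CO2. [3H]thymidine (1 μCi) was added 18-24 h before harvest. Triplicate wells; mean Δcpm ± SD.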

The species named for assay [2] is Cavia porcellus. The assay can be described thus: Effect on guinea pig T cell proliferation was tested by measuring the incorporation of [3H]thymidine uptake at the concentration of 500 uM. The gist of the method: as §1
The species named for assay [3] is Cavia porcellus. The assay is described as follows: Effect on guinea pig T cell proliferation was tested by measuring the incorporation of [3H]thymidine uptake at the concentration of 750 uM. The gist of the method: as §1
The species named for assay [4] is Cavia porcellus. The assay can be described thus: Effect on guinea pig T cell proliferation was tested by measuring the incorporation of [3H]thymidine uptake at the concentration of 10 uM. Summed up: as §1
Assay [5] is filed under the species Cavia porcellus. The assay is described as follows: Effect on guinea pig T cell proliferation was tested by measuring the incorporation of [3H]thymidine uptake at the concentration of 1000 uM. The gist of the method: as §1
The species named for assay [6] is Cavia porcellus. The assay can be described thus: Effect on guinea pig T cell proliferation was tested by measuring the incorporation of [3H]thymidine uptake at the concentration of 250 uM. Summed up:
as §1

For assay [7], the species on record is Cavia porcellus. The assay can be described thus: Inhibitory activity against [3H]thymidine uptake by cinnamyl 1-thioglycosides in guinea pig T cell proliferation. Summed up: as §1
For assay [8], the species on record is Cavia porcellus. The assay can be described thus: Effect on guinea pig T cell proliferation was tested by measuring the incorporation of [3H]-thymidine uptake at the concentration of 100 uM. Summed up:
as §1

The test system of assay [9] is Mus musculus. The assay can be described thus: Percent reduction in mice after oral administration of 30 mg/kg. Summed up:
(§2)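 DTH in A/J female mice (20-23 g): cyclophosphamide 200 mg/kg sc, then iv sensitization with 10^8 washed SRBC 3 days later. On day 6 after sensitization, one hind footpad challenged with 10^8 SRBC in 20 μL, the other given saline. Dosing ip or po to overnight-fasted mice 20 min before challenge. Swelling read at 24 and 48 h as antigen minus saline footpad (mm × 10), by constant-pressure caliper.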

The subject of assay [10] is Mus musculus. The assay is described as follows: Compound was administered orally to mice before increase in foot-pad thickness at a dose of 30 mg/kg. As to conditions: route oral. The gist of the method: as §2
The species named for assay [11] is Cavia porcellus. The assay is described as follows: [3H]thymidine uptake was determined by liquid scintillation spectroscopy in compound 2 treated Macrophages. The gist of the method:
(§3)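 Guinea pig PELs and irradiated (2100 rads) exudate macrophages were each preincubated with compound (1 mM or 500 μM, depending on agent) for 18 h at 37 °C, then washed. Macrophages were pulsed with OVA 100 μg/mL for 1 h at 37 °C and washed. Cells were viability-adjusted by trypan blue and mixed, with or without OVA 10 μg/mL. Culture ran 72 h at 37 °C with [3H]thymidine read by scintillation, as mean Δcpm × 10^-3.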

Assay [12] is filed under the species Cavia porcellus. The assay is described as follows: [3H]thymidine uptake was determined by liquid scintillation spectroscopy in ovalbumin pulsed Macrophages. Summed up: (§4)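 Pretreatment protocol. Strain 2 female guinea pigs immunized with OVA in CFA (100 μg OVA; 0.1 mL/foot); mineral oil given ip at day 14, peritoneal exudate collected 4 days later. Nylon-wool-enriched T cells (PELs) and irradiated (2100 rads) exudate macrophages each incubated with sugar derivative 18 h at 37 °C, then washed. Macrophages pulsed with OVA 100 μg/mL for 1 h at 37 °C and washed. Viability adjusted by trypan blue; populations mixed and cultured 72 h at 37 °C. [3H]thymidine (1 μCi) added 18-24 h before harvest; read by liquid scintillation as mean Δcpm ×10^-3.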

In assay [13] the test system is Mus musculus. The assay is described as follows: Compound was administered orally to mice before increase in foot-pad thickness at a dose of 10 mg/kg. As to conditions: route oral. Summed up: as §2
The species entered for assay [14] is Cavia porcellus. The assay is described as follows: [3H]-Thymidine uptake was determined by liquid scintillation spectroscopy in OVA pulsed compound 4 pretreated Macrophages pretreated with 500 uM of 4 at 37 degree C for 18 h. As to conditions: in the assay text read “1 mM” for “500 uM”. Summed up:
as §3

The species entered for assay [15] is Cavia porcellus. The assay is described as follows: [3H]thymidine uptake was determined by liquid scintillation spectroscopy in Macrophages. Summed up:
as §3

The species entered for assay [16] is Cavia porcellus. The assay is described as follows: [3H]-Thymidine uptake was determined by liquid scintillation spectroscopy in Macrophages pretreated with 500 uM of 4 at 37 degree C for 18 h. Particulars: in the assay text read “1 mM” for “500 uM”. Summed up:
as §3

Assay [17] relates to Mus musculus. The assay can be described thus: Compound was administered intraperitoneally to mice before increase in foot-pad thickness at a dose of 3 mg/kg. Particulars: route intraperitoneal. The gist of the method:
as §2

The species entered for assay [18] is Cavia porcellus. The assay can be described thus: [3H]thymidine uptake was determined by liquid scintillation spectroscopy in ovalbumin (OVA) pulsed compound 4 treated Macrophages. Summed up: as §4
The subject of assay [19] is Mus musculus. The assay can be described thus: Percent reduction in mice after intraperitoneal administration 3 mg/kg. The gist of the method: as §2
The test system of assay [20] is Mus musculus. The assay can be described thus: Percent reduction in mice after oral administration 10 mg/kg. Summed up:
as §2

The species entered for assay [21] is Cavia porcellus. The assay is described as follows: [3H]thymidine uptake was determined by liquid scintillation spectroscopy in 4 pretreated OVA pulsed Macrophages plus OVA (10 ug/mL) pretreated with 500 uM of 4 at 37 degree C for 18 h. As to conditions: in the assay text read “1 mM” for “500 uM”. Summed up:
as §3

The subject of assay [22] is Mus musculus. The assay is described as follows: Percent reduction in mice after oral administration 3 mg/kg. Summed up: as §2
Assay [23] relates to Mus musculus. The assay is described as follows: Compound was administered orally to mice before increase in foot-pad thickness at a dose of 3 mg/kg. Particulars: route oral. The gist of the method:
as §2

For assay [24], the species on record is Cavia porcellus. The assay is described as follows: [3H]thymidine uptake was determined by liquid scintillation spectroscopy in compound 4 pretreated OVA pulsed Macrophages plus OVA (10 ug/mL). Summed up:
as §3

For assay [25], the system named is Mus musculus. The assay can be described thus: Compound was administered intraperitoneally to mice before increase in foot-pad thickness at a dose of 10 mg/kg. Particulars: route intraperitoneal. The gist of the method: as §2
Assay [26] is filed under the species Cavia porcellus. The assay is described as follows: [3H]thymidine uptake was determined by liquid scintillation spectroscopy in compound 4 treated Macrophages pretreated with 500 uM of 4 at 37 degree C for 18 h. Particulars: in the assay text read “1 mM” for “500 uM”. The gist of the method: as §3
Assay [27] relates to Mus musculus. The assay is described as follows: Percent reduction in mice after intraperitoneal administration 10 mg/kg. The gist of the method: as §2
In assay [28] the test system is Mus musculus. The assay is described as follows: Compound was administered intraperitoneally to mice before increase in foot-pad thickness at a dose of 30 mg/kg. Particulars: route intraperitoneal. The gist of the method:
as §2

For assay [29], the system named is Mus musculus. The assay can be described thus: Percent reduction in mice after intraperitoneal administration of 30 mg/kg. The gist of the method:
as §2

As to `OCC1OC(SC/C=C/c2ccccc2)C(O)C(O)C1O` (stereo in doubt; 3), the Activity was 80.3 Δcpm x10e-3 in the assay filed under Cavia porcellus [1]; 62.7 Δcpm x10e-3 in the assay listed under Cavia porcellus [2]; 38.4 Δcpm x 10^-3 in the assay listed under Cavia porcellus [3]; 75.3 Δcpm x10e-3 in the assay filed under Cavia porcellus [4]; 42 Δcpm x10e-3 in the assay filed under Cavia porcellus [5]; 67.8 Δcpm x10e-3 in the assay listed under Cavia porcellus [6]. The Activity in the assay listed under Cavia porcellus [8] is 66.7 Δcpm x10e-3. For the same compound, in the assay listed under Cavia porcellus [7] (Cavia porcellus, T-cell, 72 h), the half-maximal inhibitory concentration (IC50) was 871 µM.
For the compound `CCCC(=O)NCC1OC(SC/C=C/c2ccccc2)C(O)C(O)C1O` (configuration not stated), the Activity was 85.8 Δcpm x10e-3 in the assay listed under Cavia porcellus [1]; 0 Δcpm x10e-3 in the assay filed under Cavia porcellus [2]; 0 Δcpm x 10^-3 in the assay filed under Cavia porcellus [3]; 68.4 Δcpm x10e-3 in the assay listed under Cavia porcellus [4]; 0.07 Δcpm x10e-3 in the assay filed under Cavia porcellus [5]; 1.73 Δcpm x10e-3 in the assay listed under Cavia porcellus [6]. The Activity in the assay listed under Cavia porcellus [8] is 45 Δcpm x10e-3.
`O=C(CCCCC1CCSS1)NCC1OC(SC/C=C/c2ccccc2)C(O)C(O)C1O` (configuration not stated): the Activity in the assay listed under Cavia porcellus [1] was 93.2 Δcpm x10e-3; in the assay filed under Cavia porcellus [2], 0 Δcpm x10e-3; in the assay filed under Cavia porcellus [3] it was 0 Δcpm x 10^-3; in the assay filed under Cavia porcellus [4] it was 75.2 Δcpm x10e-3; in the assay filed under Cavia porcellus [5], 0.08 Δcpm x10e-3; in the assay listed under Cavia porcellus [6] it was 0 Δcpm x10e-3. Besides, the Activity in the assay listed under Cavia porcellus [8] is 2.97 Δcpm x10e-3.
Take `CC1OC(SC/C=C/c2ccccc2)C(O)C(O)C1O` (stereo in doubt; 4): the Reduction in the assay with Mus musculus [9] was determined as 34%; with Mus musculus [19], 13%; in the assay on Mus musculus [20], 18%; with Mus musculus [22] it was 16%; in the assay on Mus musculus [27] it was 47%; in the assay with Mus musculus [29] it was 56%. Moreover, the Activity in the assay filed under Cavia porcellus [1] is 72.8 Δcpm x10e-3; in the assay on Mus musculus [10], 0.77 mm x10; in the assay filed under Cavia porcellus [2], 1.51 Δcpm x10e-3; in the assay filed under Cavia porcellus [3], 0.02 Δcpm x 10^-3; with Mus musculus [13], 0.96 mm x10; in the assay filed under Cavia porcellus [4] it was 93.6 Δcpm x10e-3. The Activity in the assay with Mus musculus [17] was 4.6 mm x10; in the assay listed under Cavia porcellus [5], 0.06 Δcpm x10e-3; in the assay listed under Cavia porcellus [6], 5.8 Δcpm x10e-3; in the assay on Mus musculus [23] it was 0.98 mm x10; in the assay with Mus musculus [25], 2.78 mm x10; in the assay listed under Cavia porcellus [8], 62.1 Δcpm x10e-3. Besides, the Activity with Mus musculus [28] stood at 2.34 mm x10. Besides, the “Delta cpm x10e-3” value was determined as 4.89 in the assay listed under Cavia porcellus [11]; 141.55 in the assay listed under Cavia porcellus [12]; 33.97 in the assay listed under Cavia porcellus [14]; 6.67 in the assay filed under Cavia porcellus [15]; 4.75 in the assay filed under Cavia porcellus [16]; 104.36 in the assay listed under Cavia porcellus [18]. The “Delta cpm x10e-3” value was 49.95 in the assay listed under Cavia porcellus [21], 139.97 in the assay filed under Cavia porcellus [24] and 2.81 in the assay listed under Cavia porcellus [26]. For the same compound, in the assay listed under Cavia porcellus [7] (t-cell), the IC50 came out at 160 µM.
For the compound `CC1OC(SC/C=C/c2ccccc2)C(O)C(O)C1O` (stereo in doubt; 5), the Activity is 147 Δcpm x10e-3 in the assay filed under Cavia porcellus [1]; 66.6 Δcpm x10e-3 in the assay listed under Cavia porcellus [2]; 31.8 Δcpm x 10^-3 in the assay listed under Cavia porcellus [3]; 144 Δcpm x10e-3 in the assay filed under Cavia porcellus [4]; 17.5 Δcpm x10e-3 in the assay filed under Cavia porcellus [5]; 109 Δcpm x10e-3 in the assay filed under Cavia porcellus [6]. For the same compound, in the assay filed under Cavia porcellus [8], the Activity is 130 Δcpm x10e-3. Half-maximal inhibition in the assay filed under Cavia porcellus [7] (t-cell) (IC50) required 525 µM.
For `CC1OC(SC/C=C/c2ccccc2)C(O)C(O)C1O` (stereo in doubt; 6), the Activity is 93.5 Δcpm x10e-3 in the assay filed under Cavia porcellus [1]; 36.4 Δcpm x10e-3 in the assay listed under Cavia porcellus [2]; 12.8 Δcpm x 10^-3 in the assay listed under Cavia porcellus [3]; 115 Δcpm x10e-3 in the assay filed under Cavia porcellus [4]; 5.97 Δcpm x10e-3 in the assay listed under Cavia porcellus [5]; 59.7 Δcpm x10e-3 in the assay filed under Cavia porcellus [6]. The Activity in the assay filed under Cavia porcellus [8] was 101 Δcpm x10e-3. The IC50 in the assay filed under Cavia porcellus [7] (t-cell) amounted to 750 µM.
